≈ marks a conversion by molar mass, not a printed value.
Key:
[1] = Dissociation constant at 37 degree Centigrade; format: physicochemical
[2] = Half-life at pH 7.4; format: ADME; conditions: buffer
Procedure, shortened: (§1)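 Stability at ambient temperature (20 °C) in acetonitrile/phosphate buffer (1:3) adjusted to the stated pH. Initial compound concentration is 1 × 10⁻³ to 3 × 10⁻⁴ M. Loss is followed by reverse-phase C18 HPLC with UV detection at 280 nm. t1/2 comes from linear regression of ln(concentration) vs time (h).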

Rattus norvegicus [3] = assay: Inhibition of histamine-stimulated gastric acid secretion in lumen perfused anesthetized rat after intraduodenal administration; format: functional; conditions: Stomach
Procedure, shortened: (§2)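 Anaesthetized rat with stomach lumen perfusion. Effluent H⁺ activity is monitored continuously with a microflow glass electrode. Secretion is driven by i.v. histamine infusion at 0.25 μmol/(kg·min). Inhibitor is given i.v. or i.d. once a submaximal plateau is reached. % inhibition compares peak inhibition with the pre-dose plateau. ED50 uses three dose levels, three animals per dose.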

Rattus norvegicus [4] = assay: Inhibition of histamine-stimulated gastric acid secretion in lumen perfused anesthetized rat after intravenous administration; format: functional; conditions: Stomach; procedure, shortened: as §2
Canis familiaris [5] = assay: Percent inhibition of histamine-stimulated gastric acid secretion in Heidenhain pouch dog after intraduodenal administration of compound (1 umol/kg); format: functional, Canis lupus familiaris, Stomach
Procedure, shortened: (§3)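 Heidenhain pouch dog with i.v. histamine at 0.5 μmol/(kg·h). Juice is collected every 15 min and acid output is found by titration to pH 7.4. Compound is given intraduodenally via a chronic duodenal cannula at submaximal plateau. Value is peak inhibition or mean plateau inhibition over 1 to 2½ h, mean of n = 4 dogs ± SEM.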

[6] = Half-life at pH 1.0; format: ADME; conditions: buffer; procedure, shortened: as §1
Canis familiaris [7] = assay: Inhibition of histamine-stimulated gastric acid secretion in conscious Heidenhain pouch dog after intravenous administration; format: functional; conditions: Canis lupus familiaris, Stomach
Procedure, shortened: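 Conscious dog with a Heidenhain pouch made 1-3 years earlier. Acid secretion is stimulated by i.v. histamine at 0.5 μmol/(kg·h). Juice is collected by gravity every 15 min and titrated to pH 7.4 with 0.1 N NaOH. Inhibitor is given i.v. at submaximal plateau. % inhibition compares the peak-inhibition sample with the pre-dose sample. ED50 uses three doses × three dogs, with 95% confidence limits (n = 9).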

Rattus norvegicus [8] = assay: Inhibition of histamine-stimulated gastric acid secretion in lumen perfused anesthetized rat after intravenous administration; Poor solubility; format: functional, organism-based; conditions: Stomach; procedure, shortened: as §2
[9] = Partition coefficient at 37 degrees Celsius at pH 7.4; format: physicochemical; conditions: octanol/water
[10] = Dissociation constant at 37 degrees Centigrade; format: physicochemical
Canis familiaris [11] = assay: Percent inhibition of histamine-stimulated gastric acid secretion in Heidenhain pouch dog after intraduodenal administration of compound (2 umol/kg); format: functional, Canis lupus familiaris, Stomach; procedure, shortened: as §3
[12] = Solubility in water at pH 10
[13] = Partition coefficient at 37 degree Celsius at pH 7.4; format: physicochemical; conditions: octanol/water
Rattus norvegicus [14] = assay: Inhibition of histamine-stimulated gastric acid secretion in lumen perfused anesthetized rat after intravenous administration of 1 umol/kg; format: functional; conditions: Stomach; procedure, shortened: as §2
Rattus norvegicus [15] = assay: Inhibition of histamine-stimulated gastric acid secretion in lumen perfused anesthetized rat after intravenous administration of 1 umol/kg.; format: functional; conditions: Stomach; procedure, shortened: as §2

pKa [1]	half-life [2] [h]	SMILES	ED50 (Rattus norvegicus [3]) [µmol/kg]	ED50 (Canis familiaris [7]) [µmol/kg]	further results
7.12	11	COc1ccc2[nH]c([S+]([O-])Cc3nccc(N(C)C)c3F)nc2c1 (stereo not given)	–	–	–
–	444	COc1ccc2[nH]c([S+]([O-])Cc3ncc(C)c(N4CCCCC4)c3Cl)nc2c1 (stereo not given)	2.51	–	–
5.8	101	COc1ccc2[nH]c([S+]([O-])Cc3cc(N(C)C)c(Br)cn3)nc2c1 (stereo not given)	1.75	–	ED50 (Rattus norvegicus [4]): 0.26 µmol/kg
5.92	432	COc1ccc2[nH]c([S+]([O-])Cc3ncc(C)c(N(C)C)c3Cl)nc2c1 (stereo not given)	1.48	–	ED50 (Rattus norvegicus [4]): 0.34 µmol/kg; Inhibition (Canis familiaris [5]): 67%; half-life [6]: 1 min
6.92	49	COc1ccc2[nH]c([S+]([O-])Cc3cc(N4CCCC4)c(Br)cn3)nc2c1 (stereo not given)	–	–	–
–	17	COc1ccc2[nH]c([S+]([O-])Cc3nccc(N(C)C)c3Cl)nc2c1 (stereo not given)	0.38	0.26	ED50 (Rattus norvegicus [4]): 0.44 µmol/kg
–	300	COc1ccc2[nH]c([S+]([O-])Cc3nccc(N4CCCCC4)c3Br)nc2c1 (stereo not given)	–	–	ED50 (Rattus norvegicus [4]): 0.85 µmol/kg
5.89	144	COc1ccc2[nH]c([S+]([O-])Cc3nccc(N4CCOCC4)c3F)nc2c1 (stereo not given)	3.2	–	–
7.58	36	COc1ccc2[nH]c([S+]([O-])Cc3nccc(N4CCCC4)c3Cl)nc2c1 (stereo not given)	–	–	ED50 (Rattus norvegicus [8]): Poor solubility
5.32	> 3000	COc1ccc2[nH]c([S+]([O-])Cc3ncc(C)c(N4CCOCC4)c3Cl)nc2c1 (stereo not given)	–	–	–
–	456	COc1ccc2[nH]c([S+]([O-])Cc3ncc(C)c(OC)c3C)nc2c1 (stereo not given) [OMEPRAZOLE]	–	0.2	Inhibition (Canis familiaris [5]): 53%; half-life [6]: 2 min; logD [9]: 2.18; pKa [10]: 6.29
5.28	1300	COc1ccc2[nH]c([S+]([O-])Cc3nccc(N4CCOCC4)c3Cl)nc2c1 (stereo not given)	1.14	1.01	Inhibition (Canis familiaris [11]): 48%; solubility [12]: 15 mg/mL (≈ 36.9 mM); half-life [6]: 1 min; logD [13]: 1.81
5.95	175	COc1ccc2[nH]c([S+]([O-])Cc3nccc(N4CCCCC4)c3Cl)nc2c1 (stereo not given)	7.72	1.16	–
5.72	418	COc1ccc2[nH]c([S+]([O-])Cc3cc(N4CCOCC4)c(F)cn3)nc2c1 (stereo not given)	0.65	5.07	–
–	–	COc1ccc2[nH]c([S+]([O-])Cc3cc(N4CCOCC4)c(Br)cn3)nc2c1 (stereo not given)	–	–	inhibition in vivo at 1 µmol/kg (Rattus norvegicus [14]): 14%
–	96	COc1ccc2[nH]c([S+]([O-])Cc3cc(N(C)C)c(Cl)cn3)nc2c1 (stereo not given)	–	0.77	ED50 (Rattus norvegicus [4]): 1.32 µmol/kg
–	60	COc1ccc2[nH]c([S+]([O-])Cc3ncc(C)c(N4CCCC4)c3Cl)nc2c1 (stereo not given)	–	0.57	–
5.4	864	COc1ccc2[nH]c([S+]([O-])Cc3cc(N4CCCCC4)c(Br)cn3)nc2c1 (stereo not given)	1.05	2.94	–
6.96	26	COc1ccc2[nH]c([S+]([O-])Cc3cc(N(C)C)c(F)cn3)nc2c1 (stereo not given)	–	–	inhibition in vivo at 1 µmol/kg (Rattus norvegicus [15]): 37%

Reference: ChEMBL document CHEMBL1124570, “2-[[(4-Amino-2-pyridyl)methyl]sulfinyl]benzimidazole H+/K+-ATPase inhibitors. The relationship between pyridine basicity, stability, and activity” (J Med Chem, 1989)
